Data on 9 molecules can be found in ChEMBL document CHEMBL1926652, “Effect of 2',6'-dimethyl-L-tyrosine (Dmt) on pharmacological activity of cyclic endomorphin-2 and morphiceptin analogs” (Bioorg Med Chem, 2011).

Structures are written as SMILES. Activity calls are given as the source filed them. Where a SMILES comes first, the peptide text is derived from it. Bridges are numbered along the chain shown (N, C = ends). [ ]: non-standard residue; d: D form. Dmt = Cc1cc(O)cc(C)c1C[C@H](N)C(=O)O

Data set [1] relates to Mus musculus. Put plainly: Antinociceptive activity in icv dosed in Swiss albino mouse assessed as paw licking latency by hot plate method. The data set is classed as functional, organism-based. In a few lines: (§1)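 Male Swiss albino mice (20–26 g), 10 per group. Peptides dissolved in DMSO, diluted in saline, given i.c.v. with a Hamilton syringe and 0.5 mm needle, 5 min before testing in dose–response runs. Mouse confined by a plastic cylinder on a 55 °C hot plate. Latencies to paw licking, rearing and jumping recorded, 240 s cut-off. %MPE = (t1−t0)/(t2−t0)×100. ED50 derived from dose–response.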

Another data set has as its target Mu-type opioid receptor (Rattus norvegicus, UniProt P33535). Put plainly: Displacement of [3H]DAMGO from Wistar rat mu opioid receptor by liquid scintillation counting. In a few lines:
(§2)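 Crude membranes from Wistar rat brain incubated with [3H]DAMGO for mu or [3H][Ile5,6]deltorphin-2 for delta. Non-specific binding defined with naloxone. Reaction ended by rapid filtration on GF/B strips soaked in 0.5% […], then two ice-cold Tris-HCl washes. Bound radioactivity counted by liquid scintillation after overnight extraction. IC50 from three independent experiments in duplicate; ratio is delta IC50/mu IC50.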

For data set [2], the target named is Delta-type opioid receptor (Rattus norvegicus, UniProt P33533). Put plainly: Displacement of [3H][Ile5,6]deltorphin 2 from delta opioid receptor in Wistar rat brain membrane by liquid scintillation counting. The data set is classed as cell membranes. The procedure, abridged:
as §2

In data set [3] the test system is Mus musculus. Put plainly: Antinociceptive activity in icv dosed in Swiss albino mouse assessed as jumping latency by hot plate method. Type of data set: functional. In a few lines: as §1
For the next data set, the species on record is Rattus norvegicus. Put plainly: Selectivity ratio of IC50 for delta opioid receptor in Wistar rat brain membrane to IC50 for mu opioid receptor in Wistar rat brain membrane. Type of data set: cell membranes. In a few lines: as §2
Data set [4] in a line: Half life in Wistar rat brain at 0.5 mM by RP-HPLC analysis. Type of data set: ADME, tissue-based. In a few lines:
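Pooled rat brains homogenized in 20 volumes of 50 mM Tris-HCl, pH 7.4. Homogenate at 10 mg protein/ml incubated with an equal volume of 0.5 mM peptide at 37 °C for 0–60 min. Reaction stopped on ice with 1 M HCl, then centrifuged at 20,000g. Three experiments in duplicate.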

The subject of data set [5] is Mus musculus. Put plainly: Antinociceptive activity in icv dosed in Swiss albino mouse assessed as rearing latency by hot plate method. The data set is classed as functional, organism-based. The procedure, abridged: as §1
The species entered for data set [6] is Mus musculus. Put plainly: Antinociceptive activity in Swiss albino mouse assessed as jumping latency at 3 ng by hot plate method in presence of naltrindole. Type of data set: functional, organism-based. In a few lines: (§3)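 Hot plate test at 55 °C in male Swiss albino mice, 10 per group, with jumping latency read and a 240 s cut-off. Antagonists were given i.c.v.: beta-funaltrexamine, naltrindole at 1 µg/animal, nor-binaltorphimine at 5 µg/animal. Agonist peptides were given i.c.v. at 3 ng/animal. Inhibition of jumping expressed as %MPE.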

Data set [7] relates to Mus musculus. Put plainly: Antinociceptive activity in Swiss albino mouse assessed as jumping latency at 10 ng, icv up to 30 mins by hot plate method. Type of data set: functional, organism-based. In a few lines:
as §1

The species named for data set [8] is Mus musculus. Put plainly: Antinociceptive activity in Swiss albino mouse assessed as jumping latency at 3 ng by hot plate method in presence of norbinaltorphimine. Type of data set: functional, organism-based. In a few lines: as §3
The species named for data set [9] is Mus musculus. Put plainly: Antinociceptive activity in Swiss albino mouse assessed as jumping latency at 3 ng by hot plate method in presence of beta funaltrexamine. The data set is classed as functional, organism-based. The procedure, abridged: as §3
In another data set the test system is Brain. Put plainly: Drug uptake in Swiss albino mouse brain 0.01 to 1 mg/kg, iv. Type of data set: ADME, organism-based. Further details: dose 0.01-1 mg/kg, route intravenous. To be noted: in vivo. In a few lines: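 Blood–brain barrier passage judged in vivo. Peptides at 0.01 and 1 mg/kg were injected intravenously into male Swiss albino mice 30 min before a 55 °C hot plate test. Paw licking, rearing and jumping latencies recorded with a 240 s cut-off and expressed as %MPE.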

In data set [10] the test system is Mus musculus. Put plainly: Antinociceptive activity in Swiss albino mouse assessed as jumping latency at 10 ug, icv after 5 to 10 mins by hot plate method. The data set is classed as functional, organism-based. In a few lines:
as §1

Data set [11] relates to Mus musculus. Put plainly: Antinociceptive activity in Swiss albino mouse assessed as jumping latency at 10 ug, icv up to 90 mins by hot plate method. The data set is classed as functional, organism-based. The procedure, abridged: as §1
Data set [12] has as its system Mus musculus. Put plainly: Antinociceptive activity in icv dosed Swiss albino mouse assessed as jumping latency at 3 ug, icv up to 90 mins by hot plate method. Type of data set: functional, organism-based. The procedure, abridged: as §1
The test system of data set [13] is Mus musculus. Put plainly: Antinociceptive activity in Swiss albino mouse assessed as jumping latency at 3 ug, icv after 5 to 10 mins by hot plate method. The data set is classed as functional, organism-based. The procedure, abridged:
as §1

Chain of Mu-type opioid receptor (P33535 whole entry): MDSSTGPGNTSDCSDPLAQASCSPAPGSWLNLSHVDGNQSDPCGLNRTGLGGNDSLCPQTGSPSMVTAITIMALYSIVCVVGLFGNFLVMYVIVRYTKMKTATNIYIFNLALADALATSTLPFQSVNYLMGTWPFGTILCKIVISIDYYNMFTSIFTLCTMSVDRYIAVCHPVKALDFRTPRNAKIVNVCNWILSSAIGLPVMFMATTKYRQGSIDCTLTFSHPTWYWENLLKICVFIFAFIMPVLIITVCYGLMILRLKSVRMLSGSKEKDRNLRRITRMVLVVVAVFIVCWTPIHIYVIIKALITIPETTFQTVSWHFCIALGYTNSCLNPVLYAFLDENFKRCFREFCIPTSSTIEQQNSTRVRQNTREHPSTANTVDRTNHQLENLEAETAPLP
Chain of Delta-type opioid receptor (P33533 whole entry): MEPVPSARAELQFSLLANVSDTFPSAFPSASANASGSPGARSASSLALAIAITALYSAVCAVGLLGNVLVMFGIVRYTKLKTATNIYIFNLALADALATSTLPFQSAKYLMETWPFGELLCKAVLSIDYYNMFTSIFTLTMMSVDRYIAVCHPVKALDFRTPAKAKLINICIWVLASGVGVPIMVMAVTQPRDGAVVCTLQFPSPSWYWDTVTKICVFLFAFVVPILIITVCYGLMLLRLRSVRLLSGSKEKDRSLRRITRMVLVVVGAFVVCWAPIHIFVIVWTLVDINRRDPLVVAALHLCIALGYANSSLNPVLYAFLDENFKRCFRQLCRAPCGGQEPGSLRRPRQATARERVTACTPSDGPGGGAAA

`NC(=O)[C@@H]1CCCCNC(=O)C[C@@H](NC(=O)[C@@H](N)Cc2ccc(O)cc2)C(=O)N[C@@H](Cc2ccccc2)C(=O)N2CCC[C@@H]2C(=O)N1`: the Activity result with Mus musculus [1], with Mus musculus [3] and with Mus musculus [5] was “Dose-dependent effect” in each case. Further, the IC50 was 15.3 nM on Mu-type opioid receptor and more than 1000 nM in data set [2]. The ED50 in the data set with Mus musculus [3] worked out at 0.07 µg. Further, in the data set filed under Rattus norvegicus, the Ratio IC50 is more than 65.3. In data set [4], the half-life at 500 µM stood at 63.3 min.
In the case of `Cc1cc(O)cc(C)c1C[C@H](N)C(=O)N[C@@H]1CC(=O)NCCCC[C@@H](C(N)=O)NC(=O)[C@H]2CCCN2C(=O)[C@H](Cc2ccccc2)NC1=O`, the Activity entry in the data set on Mus musculus [1], with Mus musculus [3] and in the data set with Mus musculus [5] was “Dose-dependent effect” throughout. The figures for the IC50 (on Mu-type opioid receptor; in [2]) were 4.4 nM and 58.3 nM, respectively. Further, the outcome in the data set filed under Mus musculus [6], in the data set on Mus musculus [7] and in the data set listed under Mus musculus [8] was Active. Further, the result in the data set listed under Mus musculus [9] was inactive. For the same molecule, the ED50 in the data set with Mus musculus [3] was less than 0.01 µg. Further, the Ratio IC50 in the data set listed under Rattus norvegicus came to 13.2. The molecule also displayed a half-life at 500 µM in data set [4] of 627 min. The Drug uptake result with Brain is listed as “Not Active”.
For `NC(=O)[C@@H]1CCCN1C(=O)[C@H](Cc1ccccc1)NC(=O)[C@@H]1CCCN1C(=O)[C@@H](N)Cc1ccc(O)cc1` [MORPHICEPTIN] (H-YPFP-NH2), the Activity entry with Mus musculus [1], in the data set with Mus musculus [3] and in the data set with Mus musculus [5] was “Dose-dependent effect” in each case. In addition, the IC50 was 56.6 nM on Mu-type opioid receptor and more than 1000 nM in [2]. The result with Mus musculus [10] and with Mus musculus [11] was Active. Moreover, in the data set on Mus musculus [3], the ED50 turned out to be 5.11 µg. Moreover, the Ratio IC50 in the data set listed under Rattus norvegicus was more than 17.7. The half-life at 500 µM in data set [4] was 16.7 min.
As for `Cc1cc(O)cc(C)c1C[C@H](N)C(=O)N[C@@H]1CCCCNC(=O)C[C@@H](C(N)=O)NC(=O)[C@H]2CCCN2C(=O)[C@H](Cc2ccccc2)NC1=O`, the Activity entry in the data set with Mus musculus [1], in the data set with Mus musculus [3] and in the data set on Mus musculus [5] was “Dose-dependent effect” each time. Also, the IC50 on Mu-type opioid receptor worked out at 5.6 nM; in data set [2], 132 nM. The outcome in the data set listed under Mus musculus [6], in the data set on Mus musculus [7] and in the data set listed under Mus musculus [8] was Active. Also, the result in the data set listed under Mus musculus [9] was inactive. Further, the ED50 with Mus musculus [3] was less than 0.01 µg. Moreover, in the data set listed under Rattus norvegicus, the Ratio IC50 is 23.5. Moreover, the half-life at 500 µM in [4] is more than 1000 min. Further, the Drug uptake result with Brain is “Not Active”.
`NC(=O)[C@@H]1CC(=O)NCCCC[C@@H](NC(=O)[C@@H](N)Cc2ccc(O)cc2)C(=O)N[C@@H](Cc2ccccc2)C(=O)N[C@@H](Cc2ccccc2)C(=O)N1` (H-Y[dK]FFD-NH2; lactam 2-5): the Activity result with Mus musculus [1], in the data set with Mus musculus [3] and in the data set with Mus musculus [5] was “Dose-dependent effect” each time. For the same molecule, the results for the IC50 (at Mu-type opioid receptor; in data set [2]) were 0.56 nM and 279 nM, respectively. The ED50 in the data set on Mus musculus [3] is 0.05 µg. Also, the Ratio IC50 in the data set filed under Rattus norvegicus is 498. The molecule further registered a half-life at 500 µM in data set [4] of 363 min.
Turning to `NC(=O)[C@@H]1CC(=O)NCCCC[C@@H](NC(=O)[C@@H](N)Cc2ccc(O)cc2)C(=O)N[C@@H](Cc2ccccc2)C(=O)N2CCC[C@@H]2C(=O)N1`, the Activity entry in the data set on Mus musculus [1], with Mus musculus [3] and in the data set with Mus musculus [5] was “Dose-dependent effect” in each case. Besides, the IC50 at Mu-type opioid receptor is 89.5 nM; in data set [2], more than 1000 nM. Moreover, the ED50 in the data set on Mus musculus [3] came out at 0.02 µg. For the same molecule, the Ratio IC50 in the data set listed under Rattus norvegicus was more than 11.2. The molecule also gave a half-life at 500 µM in data set [4] of 117 min.
In the case of `CC(C)[C@H](NC(=O)[C@H](CCC(=O)O)NC(=O)[C@H](Cc1ccccc1)NC(=O)[C@H](C)NC(=O)[C@@H](N)Cc1ccc(O)cc1)C(=O)N[C@H](C(=O)NCC(=O)O)C(C)C` [DELTORPHINE II], the half-maximal inhibitory concentration (IC50) in data set [2] is 0.08 nM.
As to `NC(=O)[C@H](Cc1ccccc1)NC(=O)[C@H](Cc1ccccc1)NC(=O)[C@@H]1CCCN1C(=O)[C@@H](N)Cc1ccc(O)cc1` [ENDOMORPHIN 2], the Activity entry in the data set with Mus musculus [1], in the data set on Mus musculus [3] and in the data set on Mus musculus [5] was “Dose-dependent effect” throughout. The result with Mus musculus [12] and with Mus musculus [13] was Active. In addition, the ED50 with Mus musculus [3] came out at 5.48 µg. In data set [4], this molecule showed a half-life at 500 µM of 14.3 min.
In the case of `Cc1cc(O)cc(C)c1C[C@H](N)C(=O)N[C@@H]1CCCCNC(=O)C[C@@H](C(N)=O)NC(=O)[C@H](Cc2ccccc2)NC(=O)[C@H](Cc2ccccc2)NC1=O` (H-[Dmt][dK]FFD-NH2; lactam 2-5), the Activity entry in the data set on Mus musculus [1], in the data set on Mus musculus [3] and in the data set on Mus musculus [5] was “Dose-dependent effect” each time. For the same molecule, the figures for the IC50 (on Mu-type opioid receptor; in [2]) were 0.26 nM and 400 nM, respectively. Further, the ED50 in the data set on Mus musculus [3] came to 0.02 µg. In addition, the Ratio IC50 in the data set filed under Rattus norvegicus was more than 1000. In data set [4], this molecule showed a half-life at 500 µM of more than 1000 min.
